Laboratory results published in ChEMBL document CHEMBL5705906 (Nat Commun, 2017).
Active and inactive are the calls of the source. The rule behind the calls is not given here.

Experiments:
[1] = test system: BaF3; details: Mus musculus, dose 30-1000 nM, time 6.0 hrs
[2] = test system: A-431; test: Anticancer activity against human A-431 cells assessed as reduction in cell viability at IC50 concentration incubated for 72 hrs by CellTiter-Glo assay; format: functional, cell-based
Procedure, shortened: (§1)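 Three-day CellTiter-Glo viability assay. Cells exposed to compound across a 10-dose range of 0.3 nM to 10 µM for 72 h. IC50 from nonlinear sigmoidal dose-response fit.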

[3] = test system: Epidermal growth factor receptor (Homo sapiens), P00533 [UNDEFINED MUTATION]; details: PC-9, dose 500.0 nM, time 48.0 hrs
Chain of Epidermal growth factor receptor (Homo sapiens), P00533 [UNDEFINED MUTATION] (P00533 whole entry, looked up, stated change not applied): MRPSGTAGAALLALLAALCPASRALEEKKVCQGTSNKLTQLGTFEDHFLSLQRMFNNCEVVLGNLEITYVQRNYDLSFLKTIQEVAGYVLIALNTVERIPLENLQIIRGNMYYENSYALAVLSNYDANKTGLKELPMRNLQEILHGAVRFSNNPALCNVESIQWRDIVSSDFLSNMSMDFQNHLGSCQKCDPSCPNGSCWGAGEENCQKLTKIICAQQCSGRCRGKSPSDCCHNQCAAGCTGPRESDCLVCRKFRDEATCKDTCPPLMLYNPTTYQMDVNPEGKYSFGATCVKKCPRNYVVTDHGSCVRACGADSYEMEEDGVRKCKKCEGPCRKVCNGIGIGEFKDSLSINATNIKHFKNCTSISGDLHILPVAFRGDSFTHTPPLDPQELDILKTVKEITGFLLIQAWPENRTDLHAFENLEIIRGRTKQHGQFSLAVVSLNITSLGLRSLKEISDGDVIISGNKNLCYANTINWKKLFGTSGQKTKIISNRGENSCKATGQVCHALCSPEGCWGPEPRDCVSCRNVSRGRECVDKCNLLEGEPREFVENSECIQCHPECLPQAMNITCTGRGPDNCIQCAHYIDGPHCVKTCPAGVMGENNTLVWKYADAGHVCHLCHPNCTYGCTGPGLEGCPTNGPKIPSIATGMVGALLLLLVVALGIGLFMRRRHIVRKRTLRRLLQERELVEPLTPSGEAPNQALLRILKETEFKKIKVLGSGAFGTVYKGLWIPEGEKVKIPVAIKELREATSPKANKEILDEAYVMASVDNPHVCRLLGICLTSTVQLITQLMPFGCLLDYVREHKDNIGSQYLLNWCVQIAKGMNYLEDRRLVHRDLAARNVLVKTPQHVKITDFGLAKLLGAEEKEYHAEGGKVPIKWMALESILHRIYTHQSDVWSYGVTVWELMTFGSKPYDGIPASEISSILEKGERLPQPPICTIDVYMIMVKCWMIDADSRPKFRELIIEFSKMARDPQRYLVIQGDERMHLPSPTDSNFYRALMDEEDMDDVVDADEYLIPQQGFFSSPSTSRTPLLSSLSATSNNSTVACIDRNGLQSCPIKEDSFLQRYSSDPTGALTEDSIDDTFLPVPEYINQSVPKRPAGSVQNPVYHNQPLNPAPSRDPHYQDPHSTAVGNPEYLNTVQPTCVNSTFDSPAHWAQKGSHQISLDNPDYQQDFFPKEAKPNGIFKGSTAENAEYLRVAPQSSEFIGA

[4] = test system: BaF3; details: Mus musculus, dose 10-1000 nM, time 6.0 hrs
[5] = test system: Epidermal growth factor receptor (Homo sapiens), P00533 [UNDEFINED MUTATION]; details: MGH121, dose 10-1000 nM
[6] = test system: Epidermal growth factor receptor (Homo sapiens), P00533 [UNDEFINED MUTATION]; details: PC-9, dose 500.0 nM, time 6-48 hrs, TDE = time-dependent effect
[7] = test system: Epidermal growth factor receptor (Homo sapiens), P00533 [UNDEFINED MUTATION]; details: MGH121, dose 500.0 nM, time 48.0 hrs
[8] = test system: PC-9; test: Anti-tumor activity against EGFR T790M/del19 mutant expressing gefitinib-resistant human PC-9 cells xenografted in Balb-c nu/nu mouse assessed as prolonged survival at 75 mg/kg, po administered for 42 days; format: functional, organism-based; details: time 42.0 day
[9] = Toxicity against SCID-beige mouse xenografted with human MGH121 cells expressing EGFR-C797S/T790M/del19 mutant assessed as change in body weight at 75 mg/kg, po administered for 40 days and measured twice weekly in presence of cetuximab; format: organism-based; details: in vivo, 960 h, time 40 day
Procedure, shortened: (§2)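 SCID-beige mice with subcutaneous MGH121-res2 implants were randomized to vehicle or treatment at a mean tumour volume of ~200 mm³. […] Body weight was measured twice weekly, N=6 per group.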

[10] = Cytotoxicity against mouse Ba/F3 EGFR-Del19/T790M/C797S cells assessed as inhibition of cell viability by measuring fold change at 30 nM incubated for 72 hrs in presence of cetuximab by CellTiter-Glo assay relative to brigatinib alone; format: functional
[11] = test system: BaF3; test: Inhibition of EGFR-T790M/del19 mutant in mouse BaF3 cells assessed as inhibition of Akt phosphorylation at 10 to 1000 nM incubated for 6 hrs by Western blotting analysis; format: cell-based; details: dose 10-1000 nM
Procedure, shortened: (§3)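 Ba/F3 cells carrying the stated EGFR mutant were made IL-3-independent after 1 week of 7 µM blasticidin selection. They were grown in low-glucose DMEM with 10% FBS and exposed to inhibitor for 6 h. Cells were washed in cold PBS, lysed in SDS buffer (100 mM Tris, 1% SDS, 10% glycerol) and boiled 5 min. Protein was measured by BCA, run on SDS-PAGE, transferred to PVDF, blocked in 5% BSA or milk/TBS-T, and immunoblotted.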

[12] = test system: PC-9; test: Inhibition of EGFR T790M/del19 mutant in human PC-9 cells assessed as reduction in EGFR phosphorylation at 10 to 1000 nM by Western blotting analysis; format: cell-based; details: dose 10-1000 nM
[13] = test system: Epidermal growth factor receptor (Homo sapiens), P00533 [UNDEFINED MUTATION]; details: PC-9, dose 10-1000 nM
[14] = test system: BaF3; details: Mus musculus, dose 10-1000 nM, time 6.0 hrs; remark: listed apart in the source
[15] = Toxicity against SCID-beige mouse xenografted with human MGH121 cells expressing EGFR-C797S/T790M/del19 mutant assessed as change in body weight at 75 mg/kg, po administered for 40 days and measured twice weekly; format: organism-based; details: in vivo, 960 h, time 40 day
Procedure, shortened: as §2

[16] = test system: NCI-H460; test: Anticancer activity against KRAS-mutated human NCI-H460 cells assessed as reduction in cell viability at 1 to 10000 nM incubated for 72 hrs by CellTiter-Glo assay; format: functional, cell-based; details: dose 1-10000 nM
[17] = test system: PC-9; details: Homo sapiens, dose 75.0 mg/kg, route po, time 15.0 day
[18] = test system: PC-9; details: Homo sapiens, dose 75.0 mg/kg, route po, time 60.0 day
[19] = test system: BaF3; test: Inhibition of EGFR-C797S/T790M/L858R mutant expressed in mouse BaF3 cells assessed as inhibition of Akt phosphorylation at 10 to 1000 nM incubated for 6 hrs by Western blotting analysis; format: cell-based; details: dose 10-1000 nM
Procedure, shortened: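 Ba/F3 cells expressing EGFR-L858R-series mutants treated with inhibitors for 6 h. SDS lysates quantified by BCA, run on SDS-PAGE and blotted to PVDF. Probed for phospho-EGFR (Tyr1068), total EGFR and downstream phospho-proteins.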

[20] = test system: Epidermal growth factor receptor (Homo sapiens), P00533 [UNDEFINED MUTATION]; details: PC-9, dose 500.0 nM, time 48.0 hrs; remark: listed apart in the source
[21] = Toxicity against Balb-c nu/nu mouse xenografted with human PC-9 cells expressing EGFR-C797S/T790M/del19 mutant assessed as change in body weight at 75 mg/kg, po administered for 15 days and measured twice weekly; format: organism-based; details: in vivo, 360 h, time 15 day
Procedure, shortened: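 PC9 triple-mutant cells (6×10^6 in 100 µl 1:2 Matrigel) were implanted subcutaneously in Balb-c nu/nu mice. At a mean tumour volume of ~200 mm³, mice were randomized, excluding the top and bottom 5% by tumour size. […] Body weight was recorded twice weekly, n=6 per group, and tumours were resected on treatment day 15.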

[22] = test system: NCI-H460; test: Anticancer activity against human NCI-H460 cells assessed as reduction in cell viability at IC50 concentration incubated for 72 hrs by CellTiter-Glo assay; format: functional, cell-based
Procedure, shortened: as §1

[23] = test system: BaF3; test: Inhibition of EGFR-T790M/del19 mutant in mouse BaF3 cells assessed as inhibition of ERK phosphorylation at 10 to 1000 nM incubated for 6 hrs by Western blotting analysis; format: cell-based; details: dose 10-1000 nM
Procedure, shortened: as §3

[24] = test system: BaF3; details: Mus musculus, dose 30-1000 nM, time 6.0 hrs; remark: listed apart in the source
[25] = test system: PC-9; details: Homo sapiens, dose 75.0 mg/kg, route po, time 60.0 day; remark: listed apart in the source
[26] = test system: BaF3; format: cell-based; details: Mus musculus, dose 10-1000 nM, time 6.0 hrs
[27] = test system: PC-9; test: Anti-tumor activity against EGFR T790M/del19 mutant expressing gefitinib-resistant human PC-9 cells xenografted in Balb-c nu/nu mouse assessed as growth inhibition at 75 mg/kg, po administered for 42 days and measured for 3 times per week in presence of cetuximab; format: functional, organism-based; details: time 42.0 day

SMILES: COc1cc(N2CCC(N3CCN(C)CC3)CC2)ccc1Nc1ncc(Cl)c(Nc2ccccc2P(C)(C)=O)n1 [BRIGATINIB]
- inhibition [1]: Active
- Activity [2]: Active
- inhibition [3]: Active
- inhibition [4]: Active
- inhibition [5]: Active
- inhibition [6]: Tde
- inhibition [7]: Active
- Activity [8]: Active
- Activity [9]: Non-Toxic
- fold change (FC) [10]: ~3
- inhibition [11]: Active
- inhibition [12]: Active
- inhibition [13]: Active
- inhibition [14]: Active
- Activity [15]: Non-Toxic
- Activity [16]: Active
- inhibition [17]: Active
- inhibition [18]: Active
- inhibition [19]: Active
- inhibition [20]: inactive
- Activity [21]: Non-Toxic
- Activity [22]: Active
- inhibition [23]: Active
- inhibition [24]: Active
- inhibition [25]: Active
- inhibition [26]: Active
- Activity [27]: Active
